Measured values reported in ChEMBL document CHEMBL4422635, “Structure-Based Discovery of a Subtype-Selective Inhibitor Targeting a Transient Receptor Potential Vanilloid Channel” (J Med Chem, 2019).
Residue numbers refer to the chain shown, from its start. Activity calls are given as the source filed them. No cut-off for these calls is given here.

Legend:
Mus musculus = experiment: Antagonist activity at mouse TRPV2/LPAR1 expressed in LPA-stimulated HEK293T cells assessed as inhibition of 2-APB evoked currents at 10 uM dosed 3 mins after LPA stimulation by whole-cell patch clamp assay
Method in brief: (§1)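 Whole-cell voltage clamp of transiently transfected HEK293T cells co-expressing GFP, recorded 36-96 h post-transfection. Hold -60 mV; pipettes 3-7 MΩ. Bath 165 mM NaCl, 10 mM HEPES pH 7.3; pipette 140 mM KCl, 10 mM HEPES pH 7.3. Room temperature (~25 °C). IC50 from Hill fits of I/I0, the current ratio after vs before inhibitor; mean ± SEM.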

[1] = tested on: T1, Transient receptor potential cation channel subfamily V member 2 (Mus musculus), Q9WTR1 [L505T]; experiment: Antagonist activity at mouse TRPV2 L505T mutant expressed in HEK293T cells assessed as inhibition of 2-APB evoked currents at -60 mV holding potential by whole-cell patch clamp assay; type: cell-based; method in brief: as §1
T1 sequence (whole entry): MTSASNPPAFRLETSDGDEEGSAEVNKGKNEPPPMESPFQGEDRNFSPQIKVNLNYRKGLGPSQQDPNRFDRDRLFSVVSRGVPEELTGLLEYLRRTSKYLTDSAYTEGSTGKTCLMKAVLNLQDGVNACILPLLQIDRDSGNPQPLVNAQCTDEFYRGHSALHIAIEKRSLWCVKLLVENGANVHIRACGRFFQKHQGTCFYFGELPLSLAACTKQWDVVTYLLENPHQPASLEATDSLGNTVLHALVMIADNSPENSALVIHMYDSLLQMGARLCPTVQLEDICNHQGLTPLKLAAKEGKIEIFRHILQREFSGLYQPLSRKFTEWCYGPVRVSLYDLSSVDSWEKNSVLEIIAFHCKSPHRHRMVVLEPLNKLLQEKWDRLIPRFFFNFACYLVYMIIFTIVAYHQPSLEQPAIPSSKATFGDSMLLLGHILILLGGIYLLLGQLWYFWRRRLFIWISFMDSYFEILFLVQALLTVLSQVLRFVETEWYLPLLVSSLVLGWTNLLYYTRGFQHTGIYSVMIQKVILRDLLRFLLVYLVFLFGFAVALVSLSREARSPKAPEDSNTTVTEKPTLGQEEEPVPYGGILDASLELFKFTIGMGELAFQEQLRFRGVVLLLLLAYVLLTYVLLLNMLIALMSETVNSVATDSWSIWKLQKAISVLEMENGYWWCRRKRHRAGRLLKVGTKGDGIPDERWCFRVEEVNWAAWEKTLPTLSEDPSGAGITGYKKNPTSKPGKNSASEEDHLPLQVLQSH

[2] = biological target: T2, Transient receptor potential cation channel subfamily V member 2 (Mus musculus) (UniProt Q9WTR1); experiment: Antagonist activity at mouse TRPV2 expressed in HEK293T cells assessed as inhibition of 2-APB evoked currents at -60 mV holding potential by whole-cell patch clamp assay; type: cell-based; method in brief: as §1
T2 sequence (whole entry): T1 sequence (whole entry) with T505L

[3] = biological target: Transient receptor potential cation channel subfamily V member 4 (Mus musculus) (UniProt Q9EPK8); experiment: Antagonist activity at mouse TRPV4 expressed in HEK293T cells assessed as inhibition of GSK-1016790A evoked currents at 3 to 10 uM -60 mV holding potential by whole-cell patch clamp assay; type: cell-based; method in brief: as §1
PC-3M = experiment: Antimetastatic activity in human PC3M cells at 5 to 20 uM after 24 hrs by transwell migration assay; type: functional, cell-based
Method in brief: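 PC-3M cells kept in RPMI 1640 with 10% FBS at 37 °C, 5% CO2.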

[4] = tested on: T3, Transient receptor potential cation channel subfamily V member 2 (Mus musculus), Q9WTR1 [Q525E]; experiment: Antagonist activity at mouse TRPV2 Q525E mutant expressed in HEK293T cells assessed as inhibition of 2-APB evoked currents at -60 mV holding potential by whole-cell patch clamp assay; type: cell-based; method in brief: as §1
T3 sequence (whole entry): T1 sequence (whole entry) with T505L, Q525E

Chain of Transient receptor potential cation channel subfamily V member 4 (Mus musculus) (Q9EPK8 whole entry): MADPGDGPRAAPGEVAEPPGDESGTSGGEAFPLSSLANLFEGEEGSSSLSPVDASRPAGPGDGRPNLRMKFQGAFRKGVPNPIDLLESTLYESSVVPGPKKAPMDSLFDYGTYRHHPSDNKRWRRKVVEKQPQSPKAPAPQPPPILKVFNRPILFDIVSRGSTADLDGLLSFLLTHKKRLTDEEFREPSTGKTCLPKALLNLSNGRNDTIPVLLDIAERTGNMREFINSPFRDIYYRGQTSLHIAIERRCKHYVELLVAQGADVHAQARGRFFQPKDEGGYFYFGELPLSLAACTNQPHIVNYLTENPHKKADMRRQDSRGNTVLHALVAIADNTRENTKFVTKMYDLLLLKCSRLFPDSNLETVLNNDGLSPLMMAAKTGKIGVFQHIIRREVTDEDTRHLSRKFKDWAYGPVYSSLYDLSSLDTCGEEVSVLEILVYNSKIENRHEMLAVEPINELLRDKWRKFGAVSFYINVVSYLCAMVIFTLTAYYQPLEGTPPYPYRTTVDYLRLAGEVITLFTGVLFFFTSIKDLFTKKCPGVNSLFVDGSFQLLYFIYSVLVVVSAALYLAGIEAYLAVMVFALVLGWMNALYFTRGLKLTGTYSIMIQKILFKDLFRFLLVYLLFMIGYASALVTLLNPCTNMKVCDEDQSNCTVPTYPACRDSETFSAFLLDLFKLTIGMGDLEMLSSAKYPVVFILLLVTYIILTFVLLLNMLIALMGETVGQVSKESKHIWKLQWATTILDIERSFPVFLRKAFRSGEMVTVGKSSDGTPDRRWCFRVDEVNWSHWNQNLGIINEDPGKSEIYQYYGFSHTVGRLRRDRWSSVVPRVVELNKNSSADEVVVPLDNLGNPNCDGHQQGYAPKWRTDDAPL

inhibition [1]: inactive
inhibition [2]: Dose-dependent effect
inhibition [3]: inactive
inhibition [4]: inactive
SMILES: CCCN(C)c1cc(C(F)(F)F)nc(SCCC(=O)NCc2ccco2)n1
inhibition (Mus musculus): Active
Activity (PC-3M): Active
